One data set has as its system HT-29. In words: Cytostatic activity against human HT-29 cells preincubated for 24 hrs under serum free condition followed by compound washout and further incubation for 48 hrs in presence of serum by MTT assay. Type of data set: functional, cell-based. In short, it runs like this:
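HT-29 cells were exposed to the compound for 24 h, washed, and kept a further 48 h. Viability was read by MTT. Absorbances were normalized to untreated controls and fitted by nonlinear regression to dose-response curves to give IC50.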
Background: Tetrazolium assays rely on reduction of a dye to a coloured formazan, in cell work by metabolically active cells.

Data set [1] can be described thus: Retention time of the compound using 0.1% TFA in water and 0.1% TFA in acetonitrile-water (80:20 v/v) as eluents by RP-HPLC analysis. Type of data set: physicochemical. In outline:
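Analytical RP-HPLC. Eluent A was 0.1% TFA in water and eluent B was 0.1% TFA in acetonitrile-water (80:20, v/v). Gradient: 0% B held to 5 min, then to 90% B at 50 min. Flow 1 mL/min, detection at 220 nm. The column was a Phenomenex Aeris Peptide XB-C18 (250×4.6 mm, 3.6 μm) or a Nucleosil C18 (5 μm, 100 Å, 250×4.6 mm), depending on the conjugate series.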

A word on the IC50: it is the concentration that gives 50% inhibition.

Where a SMILES comes first, the peptide text is derived from it. The star is where a group is joined. X1 = COc1cccc2c1C(=O)c1c(O)c3c(c(O)c1C2=O)C[C@@](O)(/C(C)=N/OCC(=O)*)C[C@@H]3O[C@H]1C[C@H](N)[C@H](O)[C@H](C)O1

With `COc1cccc2c1C(=O)c1c(O)c3c(c(O)c1C2=O)C[C@@](O)(/C(C)=N/OCC(=O)N[C@@H](CC(C)C)C(=O)N[C@@H](CCCNC(=N)N)C(=O)N[C@@H](CCCNC(=N)N)C(=O)N[C@@H](Cc1ccc(O)cc1)C(=O)N[C@H](C(=O)N[C@@H](Cc1cnc[nH]1)C(=O)N[C@@H](CC(C)C)C(=O)N[C@@H](Cc1ccc(O)cc1)C(=O)N[C@@H](Cc1ccc(O)cc1)C(=O)N[C@@H](C)C(=O)N[C@H](C(N)=O)[C@@H](C)O)C(C)C)C[C@@H]3O[C@H]1C[C@H](N)[C@H](O)[C@H](C)O1` (X1-LRRYVHLYYAT-NH2), the IC50 in the data set on HT-29 is 38.4 µM. This molecule also came in with a Retention time in data set [1] of 30.8 to 31.7 min.

For the molecule `COc1cccc2c1C(=O)c1c(O)c3c(c(O)c1C2=O)C[C@@](O)(/C(C)=N/OCC(=O)N[C@@H](CC(C)C)C(=O)N[C@@H](CCCNC(=N)N)C(=O)N[C@@H](CCCNC(=N)N)C(=O)N[C@@H](Cc1ccc(O)cc1)C(=O)N[C@H](C(=O)N[C@@H](Cc1cnc[nH]1)C(=O)N[C@@H](CC(C)C)C(=O)N[C@@H](CCC(=O)O)C(=O)N[C@@H](Cc1ccc(O)cc1)C(=O)N[C@@H](C)C(=O)N[C@H](C(N)=O)[C@@H](C)O)C(C)C)C[C@@H]3O[C@H]1C[C@H](N)[C@H](O)[C@H](C)O1` (X1-LRRYVHLEYAT-NH2), in the data set on HT-29, the IC50 stood at 29.5 µM. The same molecule registered a Retention time in data set [1] of 29.3 to 31.2 min.

On to `COc1cccc2c1C(=O)c1c(O)c3c(c(O)c1C2=O)C[C@@](O)(/C(C)=N/OCC(=O)N[C@@H](CC(C)C)C(=O)N[C@@H](CCCNC(=N)N)C(=O)N[C@@H](CCCNC(=N)N)C(=O)N[C@@H](Cc1ccc(O)cc1)C(=O)N[C@H](C(=O)N[C@@H](Cc1cnc[nH]1)C(=O)N[C@@H](CC(C)C)C(=O)N[C@H](C(=O)N[C@@H](Cc1ccc(O)cc1)C(=O)N[C@@H](C)C(=O)N[C@H](C(N)=O)[C@@H](C)O)[C@@H](C)O)C(C)C)C[C@@H]3O[C@H]1C[C@H](N)[C@H](O)[C@H](C)O1` (X1-LRRYVHLTYAT-NH2), for which, in the data set on HT-29, the IC50 is 21.7 µM. For the same molecule, in data set [1], the Retention_time was determined as 29 min.

As for `COc1cccc2c1C(=O)c1c(O)c3c(c(O)c1C2=O)C[C@@](O)(/C(C)=N/OCC(=O)N[C@@H](CC(C)C)C(=O)N[C@@H](CCCNC(=N)N)C(=O)N[C@@H](CCCNC(=N)N)C(=O)N[C@@H](Cc1ccc(O)cc1)C(=O)N[C@H](C(=O)N[C@@H](Cc1cnc[nH]1)C(=O)N[C@@H](CC(C)C)C(=O)N[C@@H](Cc1ccccc1)C(=O)N[C@@H](Cc1ccc(O)cc1)C(=O)N1CCC[C@H]1C(=O)N[C@H](C(N)=O)[C@@H](C)O)C(C)C)C[C@@H]3O[C@H]1C[C@H](N)[C@H](O)[C@H](C)O1` (X1-LRRYVHLFYPT-NH2), the IC50 with HT-29 was 10.9 µM. This molecule gave a Retention_time in data set [1] of 31.6 min.

On to `COc1cccc2c1C(=O)c1c(O)c3c(c(O)c1C2=O)C[C@@](O)(/C(C)=N/OCC(=O)N[C@H](C(=O)N[C@@H](Cc1cnc[nH]1)C(=O)N[C@@H](CC(C)C)C(=O)NCC(=O)N[C@@H](Cc1ccc(O)cc1)C(=O)N[C@@H](C)C(=O)N[C@H](C(N)=O)[C@@H](C)O)C(C)C)C[C@@H]3O[C@H]1C[C@H](N)[C@H](O)[C@H](C)O1` (X1-VHLGYAT-NH2), for which, in data set [1], the Retention_time was 26.1 min.

In the case of `COc1cccc2c1C(=O)c1c(O)c3c(c(O)c1C2=O)C[C@@](O)(/C(C)=N/OCC(=O)N[C@@H](CC(C)C)C(=O)N[C@@H](CCCNC(=N)N)C(=O)N[C@@H](CCCNC(=N)N)C(=O)N[C@@H](Cc1ccc(O)cc1)C(=O)N[C@H](C(=O)N[C@@H](Cc1cnc[nH]1)C(=O)N[C@@H](CC(C)C)C(=O)N[C@@H](Cc1ccccc1)C(=O)N[C@@H](Cc1ccc(O)cc1)C(=O)N[C@@H](CO)C(=O)N[C@H](C(N)=O)[C@@H](C)O)C(C)C)C[C@@H]3O[C@H]1C[C@H](N)[C@H](O)[C@H](C)O1` (X1-LRRYVHLFYST-NH2), the IC50 with HT-29 was found to be 17.7 µM. Further, the Retention time in data set [1] was 32.1 to 32.9 min.

Consider `COc1cccc2c1C(=O)c1c(O)c3c(c(O)c1C2=O)C[C@@](O)(/C(C)=N/OCC(=O)N[C@@H](CC(C)C)C(=O)N[C@@H](CCCNC(=N)N)C(=O)N[C@@H](CCCNC(=N)N)C(=O)N[C@@H](Cc1ccc(O)cc1)C(=O)N[C@H](C(=O)N[C@@H](Cc1cnc[nH]1)C(=O)N[C@@H](CC(C)C)C(=O)N[C@@H](CCCCN)C(=O)N[C@@H](Cc1ccc(O)cc1)C(=O)N[C@@H](C)C(=O)N[C@H](C(N)=O)[C@@H](C)O)C(C)C)C[C@@H]3O[C@H]1C[C@H](N)[C@H](O)[C@H](C)O1` (X1-LRRYVHLKYAT-NH2), for which, in the data set on HT-29, the IC50 amounted to 50.3 µM. The molecule further displayed a Retention time in data set [1] of 28.2 to 30.1 min.

With `COc1cccc2c1C(=O)c1c(O)c3c(c(O)c1C2=O)C[C@@](O)(/C(C)=N/OCC(=O)N[C@@H](CC(C)C)C(=O)N[C@@H](CCCNC(=N)N)C(=O)N[C@@H](CCCNC(=N)N)C(=O)N[C@@H](Cc1ccc(O)cc1)C(=O)N[C@H](C(=O)N[C@@H](Cc1cnc[nH]1)C(=O)N[C@@H](CC(C)C)C(=O)N[C@@H](CC(N)=O)C(=O)N[C@@H](Cc1ccc(O)cc1)C(=O)N[C@@H](C)C(=O)N[C@H](C(N)=O)[C@@H](C)O)C(C)C)C[C@@H]3O[C@H]1C[C@H](N)[C@H](O)[C@H](C)O1` (X1-LRRYVHLNYAT-NH2), the IC50 with HT-29 was 28 µM. Besides, the Retention time in data set [1] lay in the range of 29 to 30.8 min.

`COc1cccc2c1C(=O)c1c(O)c3c(c(O)c1C2=O)C[C@@](O)(/C(C)=N/OCC(=O)N[C@@H](CC(C)C)C(=O)N[C@@H](CCCNC(=N)N)C(=O)N[C@@H](CCCNC(=N)N)C(=O)N[C@@H](Cc1ccc(O)cc1)C(=O)N[C@H](C(=O)N[C@@H](Cc1cnc[nH]1)C(=O)N[C@@H](CC(C)C)C(=O)N[C@@H](Cc1ccccc1)C(=O)N[C@@H](Cc1ccc(O)cc1)C(=O)N[C@@H](CC(N)=O)C(=O)N[C@H](C(N)=O)[C@@H](C)O)C(C)C)C[C@@H]3O[C@H]1C[C@H](N)[C@H](O)[C@H](C)O1` (X1-LRRYVHLFYNT-NH2): in the data set with HT-29, the IC50 turned out to be 15.4 µM. In data set [1], this molecule gave a Retention_time of 31.8 min.

With `COc1cccc2c1C(=O)c1c(O)c3c(c(O)c1C2=O)C[C@@](O)(/C(C)=N/OCC(=O)N[C@@H](CC(C)C)C(=O)N[C@@H](CCCNC(=N)N)C(=O)N[C@@H](CCCNC(=N)N)C(=O)N[C@@H](Cc1ccc(O)cc1)C(=O)N[C@H](C(=O)N[C@@H](Cc1cnc[nH]1)C(=O)N[C@@H](CC(C)C)C(=O)N[C@@H](CC(C)C)C(=O)N[C@@H](Cc1ccc(O)cc1)C(=O)N[C@@H](C)C(=O)N[C@H](C(N)=O)[C@@H](C)O)C(C)C)C[C@@H]3O[C@H]1C[C@H](N)[C@H](O)[C@H](C)O1` (X1-LRRYVHLLYAT-NH2), in the data set with HT-29, the IC50 worked out at 7.5 µM. The same molecule registered a Retention time in data set [1] of 31.1 to 33.1 min.

For `COc1cccc2c1C(=O)c1c(O)c3c(c(O)c1C2=O)C[C@@](O)(/C(C)=N/OCC(=O)N[C@@H](CC(C)C)C(=O)N[C@@H](CCCNC(=N)N)C(=O)N[C@@H](CCCNC(=N)N)C(=O)N[C@@H](Cc1ccc(O)cc1)C(=O)N[C@H](C(=O)N[C@@H](Cc1cnc[nH]1)C(=O)N[C@@H](CC(C)C)C(=O)N[C@@H](Cc1ccccc1)C(=O)N[C@@H](Cc1ccc(O)cc1)C(=O)N[C@@H](CCC(=O)O)C(=O)N[C@H](C(N)=O)[C@@H](C)O)C(C)C)C[C@@H]3O[C@H]1C[C@H](N)[C@H](O)[C@H](C)O1` (X1-LRRYVHLFYET-NH2), in the data set with HT-29, the half-maximal inhibitory concentration (IC50) came out at 54.3 µM. Moreover, the Retention time in data set [1] was in the range of 31.9 to 33.1 min.

The values above are taken from ChEMBL document CHEMBL4350976, “Sequence modification of heptapeptide selected by phage display as homing device for HT-29 colon cancer cells to improve the anti-tumour activity of drug delivery systems” (Eur J Med Chem, 2019).
